# 14-3-3 Bad PPI: disrupts binding of bovine 14-3-3 zeta to phospho-Bad peptide | P63103 | TR-FRET 14-3-3zeta/Dy647-pBad peptide displacement, 1 h | inhibition, % at 21.7 µM | 0.71% of 220,000 active | AID 781;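 active = inhibition above about 70%, limit read from the data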;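 note: 0% = full 14-3-3 plus peptide FRET controls and 100% = background without 14-3-3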
# Target sequence (P63103 whole entry, looked up): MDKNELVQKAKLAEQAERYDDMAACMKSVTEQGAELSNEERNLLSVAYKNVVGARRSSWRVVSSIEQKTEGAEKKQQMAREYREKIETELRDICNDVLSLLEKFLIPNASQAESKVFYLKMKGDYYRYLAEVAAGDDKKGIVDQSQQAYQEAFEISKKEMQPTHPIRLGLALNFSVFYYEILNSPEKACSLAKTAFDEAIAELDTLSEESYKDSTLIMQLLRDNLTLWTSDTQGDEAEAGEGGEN
# RanGTP-Impb inh: disruptors of Ran-importin-beta complex formation – biochemical, FRET, CFP-Ran, YFP-importin-beta, homogeneous, primary screen. cell-free CFP-Ran/YFP-importin-beta FRET ratio. inhibition, % (concentration not given with the values). 1.1% of 300,000 active. AID 2216;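 active = more than half of the replicate wells show a fall in the fluorescence ratio signal beyond about 16%, limit read from the data, passing the limit was not always enough; inconclusive = exactly half of the replicate wells pass the set limit; inactive = fewer than half of replicates pass the limit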;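 note: 0% = DMSO wells and 100% = Ran loaded with GDP instead of GTP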
# Hck Nef HTS: human Hck-Nef kinase inhibition | inhibition, % at 20 µM | Recombinant Hck-YEEI plus Nef, Z-Lyte FRET kinase assay | AID 463187 | 0.68% of 220,000 active;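 active = Hck-Nef kinase inhibition above about 50%, limit read from the data; inactive = inhibition below that limit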;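 note: 0% = DMSO with Hck plus Nef and 100% = Hck alone without Nef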
# Tb hexokinase: blocks Trypanosoma brucei hexokinase 1 activity. recombinant TbHK1, G6PDH-coupled NADH A340. inhibition, % at 10 µM. 0.11% of 220,000 active;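 active = inhibition of 50% or more in the single-dose primary screen; inactive = inhibition below 50%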
# Runt-SMMHC FRET: blocks binding of human RUNX1 Runt domain to CBFb-SMMHC. AID 1434. inhibition, % at 20 µM. 0.74% of 220,000 active. Cerulean-Runt/Venus-CBFb-SMMHC FRET ratio 530/480, 1 h;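 active = mean inhibition across duplicate retests at 20 µM reaching about 50%, limit read from the data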;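 note: 0% = DMSO wells and 100% = wells with excess untagged CBFb-SMMHC; inhibitors lower the FRET ratio by blocking Runt binding to CBFb-SMMHC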
# Runt-CBFb FRET: Runt domain-CBFb interaction inhibition. 0.46% of 220,000 active. inhibition, % at 20 µM. AID 1496. Cerulean-Runt/Venus-CBFb FRET ratio 530/480, 1 h. Q01196+Q13951;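 active = inhibition over about 50% at 20 µM in the single-dose screen, limit read from the data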;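 note: 0% = DMSO wells and 100% = excess unlabeled CBFb competitor control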
#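 Doses: 20 µM compound in 1% DMSO | Material: Cerulean-labeled Runt domain protein | Amount: Each fluorescent fusion protein 100 nM | Schedule: Two 1 h room-temperature incubations shielded from light | Measured by: FRET fluorescence | Evaluation: Loss of energy transfer signal | Controls: Unlabeled CBFb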
# Hck Nef conf: Hck-Nef kinase inhibition, confirmation; 28% of 1,300 active; AID 463188; calls only at 10 µM; Recombinant Hck-YEEI:Nef, Z-Lyte FRET kinase assay; shares compounds with Hck Nef HTS;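 active = average inhibition of at least 50%, with Z-scores no higher than 3 in both the phospho-tyrosine peptide and fluorescence counterscreens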
# Numbers without * were called inactive; i = inactive; ? = inconclusive; · = no result shown; + = active, no number. An excerpt weighted towards active compounds, which were near 2.2% of everything screened.
SMILES,14-3-3 Bad PPI,RanGTP-Impb inh,Hck Nef HTS,Tb hexokinase,Runt-SMMHC FRET,Runt-CBFb FRET,Hck Nef conf
Cc1nc(C)c(CC(=O)N2CCc3c([nH]c4ccccc34)C2c2ccccn2)s1 (stereo not given),-8,1,+,-5,5,2,i
Clc1ccc(C2=NN(c3ccccc3)C(c3ccco3)C2)cc1 (stereo not given),8,8,60*,-13,84,16,i
CC(C)OCCCn1c(=NC(=O)c2cccs2)c(C#N)cc2c(=O)n3ccccc3nc21,2,103*,23,-1,81*,77*,·
CCOC(=O)C1C(c2ccc(C(=O)O)cc2)NC(=O)NC1(O)C(F)(F)F (stereo not given),·,-4,·,·,·,·,·
COc1ccc(-c2oc3ncnc(NCCCN4CCOCC4)c3c2-c2ccc(OC)cc2)cc1,-3,1,94*,-28,-8,-2,+
O=C(Nc1cnc2ccccc2c1)c1ccncc1,-2,3,6,-5,-2,3,·
CN(C)Cc1nc2c(c(=O)[nH]1)C1(CCCCC1)Cc1ccccc1-2,5,?,4,1,-1,-1,·
Cc1cc(-c2ccco2)n2c(nc3ccccc32)c1C#N,-12,-37,0,-14,-221,-48,·
COc1ccc(C(=O)N2N=C3CC(C)(C)OCC3C2c2ccccc2)cc1 (stereo not given),-2,3,-8,-3,7,-1,·
O=C1N=c2ccccc2=C1c1sc(Nc2ccc(O)cc2)nc1O,83*,·,87*,20,-3,-10,+
O=C(Nc1cccc(S(=O)(=O)NC2=NCCCCC2)c1)c1cc(-c2ccco2)nc2ccccc12,41,-5,93*,16,-12,28,+
COC(=O)C1Sc2[nH]c(=O)sc2C2c3ccccc3OC(=O)C12 (stereo not given),1,60*,-1,2,-4,17,·
Cc1nc(Nc2ccc(C(=O)O)cc2)sc1-c1ccccc1,-5,-3,56*,-36,-3,-2,i
Cc1ccc(C)c(NC(=S)NNC(=O)c2cc3c(s2)CCC(C)C3)c1 (stereo not given),-12,-2,2,6,1,3,·
Cc1ccc(-c2nnc(-c3ccc(NC(=O)c4ccco4)cc3)o2)cc1,19,5,108*,-33,-8,-3,i
C=CCN(C(=O)c1ccc(Cl)cc1)c1ccccc1C(=O)NCC(=O)O,-10,4,32,-8,0,0,·
O=C(NC(=S)Nc1cccc2ncccc12)c1ccco1,-3,5,2,-2,0,6,·
CCN(CCO)c1ncnc2c1sc1nc(C(C)C)c3c(c12)CC(C)(C)OC3,-9,-1,0,-16,-9,-2,·
CCOc1ccc(NC(=O)CN2CCc3cc4c(cc3C2)OCCCO4)cc1OCC,·,-3,·,·,·,·,·
CCC(CC)=C(C#N)C(=O)NC1CCCCC1,-3,?,7,-4,1,-1,·
O=C(c1cnn(C(=O)COc2ccc(Cl)cc2)c1)c1ccccc1O,25,2,50*,3,2,-2,+
Cc1[nH]c2ccccc2c1C(=O)CSc1nc2ncc(Cl)cc2[nH]1,-5,-4,72*,6,-10,-3,+
CCCCC(=O)Nc1ccc(NC(=O)C(C)C)cn1,·,-2,1,-3,-2,-2,·
CCOC(=O)c1cc2c(=O)n3cccc(C)c3nc2n(CC2CCCO2)c1=NC(C)=O (stereo not given),·,22*,74*,-11,·,·,i
CCC(=O)N1N=C(c2ccc(NS(C)(=O)=O)cc2)CC1c1ccc(N(C)C)cc1 (stereo not given),-10,?,7,-23,4,-2,·
SMILES,14-3-3 Bad PPI,RanGTP-Impb inh,Hck Nef HTS,Tb hexokinase,Runt-SMMHC FRET,Runt-CBFb FRET,Hck Nef conf
Cn1cc(/C=N\NC(=O)C2COc3ccccc3O2)c2ccccc21 (stereo not given),-2,2,2,18,2,1,·
CCCCn1c(NS(=O)(=O)c2ccc(C)cc2)c(S(=O)(=O)c2ccccc2)c2nc3ccccc3nc21,25,14,97*,-3,39,3,i
CCCn1c(SCC(=O)c2c[nH]c3ccccc23)nnc1-c1ccncc1,-3,3,4,-9,2,1,·
CC1CN(S(=O)(=O)c2ccc(C(=O)Nc3sc4c(c3C(N)=O)CCN(C)C4)cc2)CC(C)O1 (stereo not given),25,·,-3,-14,5,0,·
CCN(CC)S(=O)(=O)c1ccc2c(c1)N(CC(=O)N1CCC(C(N)=O)CC1)C(=O)CO2,·,2,·,·,·,·,·
Brc1ccc(C2C3=C(Nc4ncnn42)c2ccccc2OC3c2ccncc2)cc1 (stereo not given),2,3,73*,-9,2,-1,+
O=C(CNc1ccc2ccccc2c1)NNC1=NCCC1,-7,0,-14,2,3,1,·
Cc1cc(SCC(=O)Nc2c(C)n(C)n(-c3ccccc3)c2=O)n2c(nc3ccccc32)c1C#N,·,·,2,-5,·,·,·
CCOC(=O)N1CCN(C(=O)c2ccc3c(=O)n(-c4ccc(F)cc4)c(=S)[nH]c3c2)CC1,-4,2,53*,-14,2,0,i
COc1cc(NC(=O)CCc2nc(-c3cccs3)no2)cc(OC)c1OC,2,0,-3,6,4,-2,·
COc1ccc(/C=N/NC(=O)CNC(=O)c2ccc3c(c2)OCCO3)c(C(=O)O)c1OC,·,-2,·,·,·,·,·
COc1ccc(CCn2c(=N)c(S(=O)(=O)c3ccc(Cl)cc3)cc3c(=O)n4ccccc4nc32)cc1,·,9,·,·,·,·,·
CCn1nc(NS(=O)(=O)c2ccccc2[N+](=O)[O-])c2cc3cccc(C)c3nc21,·,-3,·,·,·,·,·
CC(Oc1ccc(-n2cnnn2)cc1)C(=O)O (stereo not given),6,-2,75*,-2,-5,1,i
Cc1[nH][nH]c(=O)c1C(c1c(C)[nH][nH]c1=O)c1cn(C)c2ccccc12,-18,·,92*,-14,-12,-2,+
CC(C)(C)c1ccc(C(=O)CC(Sc2ccc(Cl)cc2)C(=O)O)cc1 (stereo not given),-3,-2,77*,-1,43,47,i
O=c1cc(-c2ccc(O)c(-c3c(O)cc(O)c4c(=O)cc(-c5ccc(O)cc5)oc34)c2)oc2cc(O)cc(O)c12,3,-1,53*,-10,-11,-8,+
Cc1ccc(-c2cn3nc(C)c(C)nc3n2)cc1,-3,0,-4,-8,63,13,·
Nc1c2c(=O)oc(-c3ccccc3)cc2nn1-c1ccccc1,1,6,67*,-6,6,0,i
COc1ccc2cc(N=Cc3nc(-c4ccc(C)cc4)oc3O)cnc2c1,35,7,59*,-23,-158,-14,i

# Screening results as filed in PubChem.
